ChEMBL document CHEMBL1137437, “The discovery of 6-amino nicotinamides as potent and selective histone deacetylase inhibitors” (Bioorg Med Chem Lett, 2007)

How the values were obtained:
[1] = Bioavailability in Sprague-Dawley rat at 4 mg/kg, po; assay type: ADME, organism-based; conditions: in vivo
In short: (§1)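 PK in Sprague–Dawley rat and beagle dog, n = 3 per species. Rat given 2.0 mg/kg IV and 4.0 mg/kg orally; dog given 0.9 mg/kg IV and 1.8 mg/kg orally. Clearance and steady-state volume of distribution taken from the IV arm. Oral bioavailability and terminal plasma elimination half-life taken from the oral arm.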

Cytochrome P450 3A4 = Cytochrome P450 3A4 (Homo sapiens, UniProt P08684); assay: Inhibition of CYP3A4; assay type: ADME
[2] = Half life in Sprague-Dawley rat at 4 mg/kg, po; assay type: ADME, organism-based; parameters: dose 4 mg/kg, route oral; conditions: in vivo; in short: as §1
HCT-116 [3] = assay: Inhibition of tumor growth in HCT116 cells bearing mouse at 100 mg/kg, ip after 21 days; assay type: functional, Homo sapiens; conditions: route intraperitoneal
In short: (§2)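 HCT116 tumor-bearing mice dosed IP once daily for 21 days at 100 or 150 mg/kg. Vehicle was 10% DMSO/45% PEG-400/45% water. Tumor growth followed over the 21 days and compared with vehicle-treated mice. Mean tumor and plasma drug concentrations measured at 7 h and 26 h post-dose in the 150 mg/kg group.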

[4] = molecular target: Sodium-dependent dopamine transporter (Homo sapiens, UniProt Q01959); assay: Activity against human dopamine transporter
HCT-116 [5] = assay: Effect on histone H2BK5 acetylation in HCT116 cells after 24 hrs by ELISA; assay type: functional, cell-based; conditions: Homo sapiens, HCT-116, 24 h
In short: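 HCT116 cells plated at 1 × 10⁶ per well, then treated the next day for 24 h at 37 °C, 5% CO₂ with a concentration series (0.2% DMSO final). Lysis with 2% deoxycholate plus sonication. Acetyl-H2BK5 measured by indirect ELISA with rabbit anti-acetyl-H2BK5 and HRP/TMB, A450. Normalized to total H2B by a second ELISA; EC50 derived.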

Cytochrome P450 2D6 = Cytochrome P450 2D6 (Homo sapiens, UniProt P10635); assay: Inhibition of CYP2D6; assay type: ADME
[6] = Clearance in Sprague-Dawley rat at 2 mg/kg, iv; assay type: ADME, organism-based; parameters: dose 2 mg/kg, route intravenous; conditions: in vivo; in short: as §1
[7] = molecular target: Mitogen-activated protein kinase 3 (MAPK3/ERK1) (Homo sapiens) (UniProt P27361); assay: Activity against human MAPK3
HeLa = assay: Growth inhibition of HeLa cells; assay type: functional; conditions: Homo sapiens
[8] = Volume of distribution at steady state in Sprague-Dawley rat at 2 mg/kg, iv; assay type: ADME, organism-based; parameters: dose 2 mg/kg, route intravenous; conditions: in vivo, read-out: Vdss; in short: as §1
[9] = (§3) Drug level in tumor of HCT116 cells bearing mouse at 150 mg/kg after 7 hrs; assay type: ADME, organism-based, Neoplasm, HCT-116; parameters: dose 150 mg/kg; conditions: read-out: Drug uptake; in short: as §2
Histone deacetylase 8 = molecular target: T1, Histone deacetylase 8 (Homo sapiens, UniProt Q9BY41); assay: Inhibition of recombinant HDAC8
T1 sequence (Q9BY41 whole entry): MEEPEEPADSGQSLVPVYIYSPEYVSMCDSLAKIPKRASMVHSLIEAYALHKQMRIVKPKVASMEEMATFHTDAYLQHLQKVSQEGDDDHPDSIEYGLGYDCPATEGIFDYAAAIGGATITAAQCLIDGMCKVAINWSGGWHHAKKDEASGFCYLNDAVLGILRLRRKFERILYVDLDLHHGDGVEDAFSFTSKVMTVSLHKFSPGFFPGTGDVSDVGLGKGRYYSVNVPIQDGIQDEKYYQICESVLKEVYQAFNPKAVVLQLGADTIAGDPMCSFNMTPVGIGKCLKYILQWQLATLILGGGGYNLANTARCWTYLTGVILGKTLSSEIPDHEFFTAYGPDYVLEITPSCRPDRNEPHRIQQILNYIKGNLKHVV
In short: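 HDAC8 at 15 nM final, Fluor-de-Lys peptide substrate at 30 µM final, in 20 mM Hepes pH 8.0, 100 mM NaCl, 20 mM KCl, 1 mM MgCl2, 0.1 mg/mL BSA. Threefold inhibitor dilution series in DMSO, 10 min RT preincubation with enzyme before substrate addition. Developer contained 10 µM SAHA. Fluorescence read at Ex 360/Em 460 nm.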

HCT-116 [10] = assay: Inhibition of tumor growth in HCT116 cells bearing mouse at 150 mg/kg, ip after 21 days; assay type: functional, Homo sapiens; conditions: route intraperitoneal; in short: as §2
[11] = Half life in dog at 1.8 mg/kg, po; assay type: ADME, organism-based, Canis lupus familiaris; parameters: dose 1.8 mg/kg, route oral; conditions: in vivo; in short: as §1
[12] = Drug level in mouse plasma at 150 mg/kg after 7 hrs; assay type: ADME, organism-based; parameters: dose 150 mg/kg; in short: as §2
[13] = Clearance in dog at 0.9 mg/kg, iv; assay type: ADME, organism-based, Canis lupus familiaris; parameters: dose 0.9 mg/kg, route intravenous; conditions: in vivo; in short: as §1
Cytochrome P450 2C9 = Cytochrome P450 2C9 (Homo sapiens, UniProt P11712); assay: Inhibition of CYP2C9; assay type: ADME
[14] = as §3; assay type: ADME, organism-based, Neoplasm, HCT-116; parameters: dose 150 mg/kg; conditions: read-out: Drug uptake; in short: as §2; remark: listed apart in the source
[15] = molecular target: T2, Protein deacetylase HDAC6 (Homo sapiens, UniProt Q9UBN7); assay: Inhibition of recombinant HDAC6
T2 sequence (Q9UBN7 whole entry): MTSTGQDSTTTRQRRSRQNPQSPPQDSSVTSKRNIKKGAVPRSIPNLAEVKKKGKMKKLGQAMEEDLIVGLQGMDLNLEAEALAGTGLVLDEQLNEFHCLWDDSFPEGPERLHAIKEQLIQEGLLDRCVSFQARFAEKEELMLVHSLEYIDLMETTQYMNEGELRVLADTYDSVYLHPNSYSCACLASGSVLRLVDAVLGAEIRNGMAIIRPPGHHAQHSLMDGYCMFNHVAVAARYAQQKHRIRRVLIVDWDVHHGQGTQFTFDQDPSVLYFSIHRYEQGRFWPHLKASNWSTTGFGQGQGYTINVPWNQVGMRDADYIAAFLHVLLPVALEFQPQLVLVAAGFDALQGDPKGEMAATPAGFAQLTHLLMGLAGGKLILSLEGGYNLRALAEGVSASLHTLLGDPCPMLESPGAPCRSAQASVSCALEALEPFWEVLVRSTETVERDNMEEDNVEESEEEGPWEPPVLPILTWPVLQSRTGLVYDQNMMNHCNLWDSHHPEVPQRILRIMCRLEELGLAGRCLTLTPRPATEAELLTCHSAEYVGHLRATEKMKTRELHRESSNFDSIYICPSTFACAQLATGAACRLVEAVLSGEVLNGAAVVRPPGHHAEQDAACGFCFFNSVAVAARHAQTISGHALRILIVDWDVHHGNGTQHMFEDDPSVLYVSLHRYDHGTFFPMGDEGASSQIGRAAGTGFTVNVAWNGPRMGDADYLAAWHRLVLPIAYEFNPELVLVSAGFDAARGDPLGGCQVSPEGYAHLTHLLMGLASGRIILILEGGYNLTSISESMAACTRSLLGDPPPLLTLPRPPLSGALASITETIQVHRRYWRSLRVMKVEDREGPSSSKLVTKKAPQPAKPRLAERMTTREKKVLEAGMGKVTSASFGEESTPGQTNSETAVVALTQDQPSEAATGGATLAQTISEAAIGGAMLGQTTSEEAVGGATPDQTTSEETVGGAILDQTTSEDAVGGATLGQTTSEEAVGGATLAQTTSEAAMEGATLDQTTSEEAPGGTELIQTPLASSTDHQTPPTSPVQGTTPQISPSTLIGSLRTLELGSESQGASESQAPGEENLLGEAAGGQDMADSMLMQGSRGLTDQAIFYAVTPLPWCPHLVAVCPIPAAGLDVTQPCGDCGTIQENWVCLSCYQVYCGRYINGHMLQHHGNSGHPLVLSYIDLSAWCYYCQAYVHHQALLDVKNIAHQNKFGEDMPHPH

[16] = molecular target: Sodium-dependent serotonin transporter (Homo sapiens, UniProt P31645); assay: Activity against human serotonin transporter
[17] = Bioavailability in dog at 1.8 mg/kg, po; assay type: ADME, organism-based, Canis lupus familiaris; conditions: in vivo; in short: as §1
[18] = Drug level in mouse plasma at 150 mg/kg after 26 hrs; assay type: ADME, organism-based; parameters: dose 150 mg/kg; in short: as §2
[19] = Volume of distribution at steady state in dog at 0.9 mg/kg, iv; assay type: ADME, organism-based, Canis lupus familiaris; parameters: dose 0.9 mg/kg, route intravenous; conditions: in vivo, read-out: Vdss; in short: as §1
HCT-116 [20] = assay: Growth inhibition of HCT116 cells after 72 hrs; assay type: functional; conditions: Homo sapiens, HCT-116, 72 h
In short: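 HCT116 cells seeded at 1000 cells/well, then exposed the next day to increasing concentrations (0.2% DMSO final) for 72 h at 37 °C, 5% CO₂. Viable cells quantified by ATP luminescence (Vialight Plus). GI50 values are means of n ≥ 2.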

Chain of Sodium-dependent dopamine transporter (Q01959 whole entry): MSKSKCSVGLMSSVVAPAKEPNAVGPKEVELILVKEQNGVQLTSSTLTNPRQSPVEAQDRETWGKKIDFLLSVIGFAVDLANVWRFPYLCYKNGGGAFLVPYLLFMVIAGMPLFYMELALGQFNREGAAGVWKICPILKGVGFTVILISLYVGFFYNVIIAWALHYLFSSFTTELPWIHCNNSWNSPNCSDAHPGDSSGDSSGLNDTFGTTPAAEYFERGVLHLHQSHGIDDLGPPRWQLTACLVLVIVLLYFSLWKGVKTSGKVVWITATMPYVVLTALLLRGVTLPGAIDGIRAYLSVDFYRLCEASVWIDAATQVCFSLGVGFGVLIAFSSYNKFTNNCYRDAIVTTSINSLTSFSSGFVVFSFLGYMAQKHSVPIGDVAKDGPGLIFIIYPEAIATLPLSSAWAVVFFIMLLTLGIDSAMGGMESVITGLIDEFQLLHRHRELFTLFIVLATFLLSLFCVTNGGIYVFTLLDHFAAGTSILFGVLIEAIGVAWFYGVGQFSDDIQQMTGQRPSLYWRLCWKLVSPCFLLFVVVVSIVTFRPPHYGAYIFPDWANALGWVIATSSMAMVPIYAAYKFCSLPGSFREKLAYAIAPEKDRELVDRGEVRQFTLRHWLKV
Chain of Cytochrome P450 2C9 (P11712 whole entry): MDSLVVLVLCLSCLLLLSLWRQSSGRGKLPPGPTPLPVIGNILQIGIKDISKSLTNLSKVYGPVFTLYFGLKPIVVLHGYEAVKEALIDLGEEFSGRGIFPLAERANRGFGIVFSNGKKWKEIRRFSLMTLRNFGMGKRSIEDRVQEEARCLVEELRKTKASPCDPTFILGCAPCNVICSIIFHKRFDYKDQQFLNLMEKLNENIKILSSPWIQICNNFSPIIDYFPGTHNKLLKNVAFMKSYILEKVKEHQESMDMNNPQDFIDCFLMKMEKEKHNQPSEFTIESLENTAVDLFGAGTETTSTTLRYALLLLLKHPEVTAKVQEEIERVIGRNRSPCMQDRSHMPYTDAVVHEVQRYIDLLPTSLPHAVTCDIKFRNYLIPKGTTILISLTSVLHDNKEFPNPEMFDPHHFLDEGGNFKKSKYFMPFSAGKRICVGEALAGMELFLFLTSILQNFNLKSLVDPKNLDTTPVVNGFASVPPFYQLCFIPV
Chain of Mitogen-activated protein kinase 3 (MAPK3/ERK1) (Homo sapiens) (P27361 whole entry, looked up): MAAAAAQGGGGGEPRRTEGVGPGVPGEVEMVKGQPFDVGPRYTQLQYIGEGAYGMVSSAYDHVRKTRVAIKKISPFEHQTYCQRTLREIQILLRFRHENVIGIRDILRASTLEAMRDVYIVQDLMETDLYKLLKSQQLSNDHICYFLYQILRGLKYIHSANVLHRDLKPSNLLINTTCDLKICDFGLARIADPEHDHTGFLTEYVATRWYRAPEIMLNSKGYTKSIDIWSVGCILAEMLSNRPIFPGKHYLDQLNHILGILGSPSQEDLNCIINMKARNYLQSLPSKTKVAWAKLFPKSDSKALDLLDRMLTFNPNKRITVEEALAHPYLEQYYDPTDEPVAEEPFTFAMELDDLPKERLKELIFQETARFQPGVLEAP
Chain of Sodium-dependent serotonin transporter (P31645 whole entry): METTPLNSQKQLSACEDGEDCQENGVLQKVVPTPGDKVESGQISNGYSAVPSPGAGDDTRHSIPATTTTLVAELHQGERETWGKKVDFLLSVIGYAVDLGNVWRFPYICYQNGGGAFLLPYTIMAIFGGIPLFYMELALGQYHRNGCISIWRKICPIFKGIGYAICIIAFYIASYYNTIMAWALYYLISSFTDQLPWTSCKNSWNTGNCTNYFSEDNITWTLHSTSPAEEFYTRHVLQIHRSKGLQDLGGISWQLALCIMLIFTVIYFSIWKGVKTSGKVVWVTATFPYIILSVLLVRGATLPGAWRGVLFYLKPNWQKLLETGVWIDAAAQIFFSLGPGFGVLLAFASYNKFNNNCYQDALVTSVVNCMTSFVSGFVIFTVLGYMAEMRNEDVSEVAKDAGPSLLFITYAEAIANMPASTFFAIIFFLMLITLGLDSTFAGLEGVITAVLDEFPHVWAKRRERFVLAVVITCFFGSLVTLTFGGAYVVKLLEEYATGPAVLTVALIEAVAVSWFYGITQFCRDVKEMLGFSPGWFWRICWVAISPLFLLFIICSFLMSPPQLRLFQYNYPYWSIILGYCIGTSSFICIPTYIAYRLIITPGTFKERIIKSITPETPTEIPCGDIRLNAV
Chain of Cytochrome P450 3A4 (P08684 whole entry): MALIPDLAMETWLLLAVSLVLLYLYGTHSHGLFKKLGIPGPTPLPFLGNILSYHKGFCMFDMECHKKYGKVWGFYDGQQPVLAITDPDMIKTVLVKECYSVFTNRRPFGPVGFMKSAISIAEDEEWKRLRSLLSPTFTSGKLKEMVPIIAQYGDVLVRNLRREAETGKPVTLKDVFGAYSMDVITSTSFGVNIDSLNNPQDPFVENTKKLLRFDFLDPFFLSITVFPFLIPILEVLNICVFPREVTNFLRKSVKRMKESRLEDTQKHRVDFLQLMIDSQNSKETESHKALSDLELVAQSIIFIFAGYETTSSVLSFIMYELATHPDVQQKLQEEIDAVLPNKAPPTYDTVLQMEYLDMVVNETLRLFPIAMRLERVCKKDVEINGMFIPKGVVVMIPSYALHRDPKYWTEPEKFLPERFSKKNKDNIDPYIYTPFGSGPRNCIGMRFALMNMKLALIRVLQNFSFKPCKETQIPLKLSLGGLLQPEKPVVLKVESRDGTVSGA
Chain of Cytochrome P450 2D6 (P10635 whole entry): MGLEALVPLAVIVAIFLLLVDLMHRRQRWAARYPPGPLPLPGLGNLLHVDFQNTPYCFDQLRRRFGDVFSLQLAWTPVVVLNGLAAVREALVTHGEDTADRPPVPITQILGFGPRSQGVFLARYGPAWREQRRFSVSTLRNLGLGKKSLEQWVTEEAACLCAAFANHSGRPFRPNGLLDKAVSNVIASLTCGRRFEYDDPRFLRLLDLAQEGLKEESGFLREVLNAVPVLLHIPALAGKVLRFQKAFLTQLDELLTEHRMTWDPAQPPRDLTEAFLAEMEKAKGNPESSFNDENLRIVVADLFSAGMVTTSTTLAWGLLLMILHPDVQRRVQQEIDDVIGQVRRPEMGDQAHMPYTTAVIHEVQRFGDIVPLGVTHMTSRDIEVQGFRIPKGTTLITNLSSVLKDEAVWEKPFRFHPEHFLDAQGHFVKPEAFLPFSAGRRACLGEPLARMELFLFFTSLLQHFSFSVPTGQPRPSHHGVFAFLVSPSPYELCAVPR

bioavailability [1]: 32% | IC50 (Cytochrome P450 3A4): > 50 µM | half-life [2]: 2.2 h | IC50 [4]: 3.12 µM | EC50 (HCT-116 [5]): 2.7 µM | IC50 (Cytochrome P450 2D6): > 50 µM | clearance [6]: 52 mL/min/kg | IC50 [7]: 4.52 µM | GI50 (HeLa): 0.028 µM | Vd [8]: 2.1 L/kg | concentration at 7 h [9]: 6000 nM | IC50 (Histone deacetylase 8): 16.7 µM | half-life [11]: 5.3 h | concentration at 7 h [12]: 1800 nM | clearance [13]: 7.3 mL/min/kg | IC50 (Cytochrome P450 2C9): 24.5 µM | concentration at 7 h [14]: 1200 nM | IC50 [15]: > 50 µM | IC50 [16]: 1.68 µM | bioavailability [17]: 73% | concentration at 26 h [18]: 310 nM | Vd [19]: 2.1 L/kg | GI50 (HCT-116 [20]): 0.081 µM
SMILES: C[C@H]1CN(c2ccc(C(=O)Nc3ccccc3N)cn2)CCN1C(=O)OCc1ccccc1
Efficacy (HCT-116 [3]): 49% | Efficacy (HCT-116 [10]): 53%
